# Reference: ChEMBL document CHEMBL1156979, “The impact of polyether chain length on the iron clearing efficiency and physiochemical properties of desferrithiocin analogues” (J Med Chem, 2010)
# Active and inactive are the calls of the source. The calls are words filed in the database; no cut-off is given here.
# Tests used:
# Sapajus apella [1] = assay: Iron-clearing efficiency in iron-overloaded Cebus apella at 75 umol/kg, po measured daily once for 2 days by flame absorption spectroscopy relative to control; assay type: functional
# How it was run: (§1)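 Iron-overloaded Cebus apella (3.5–4 kg; iv iron dextran to about 500 mg Fe/kg, ≥60 days before use) dosed orally at 75 μmol/kg, by gavage as monosodium salt (1 equiv NaOH in distilled water) or in capsules. Feces and urine collected every 24 h from 4 days pre-drug to 5 days post-drug; iron by flame absorption spectroscopy. ICE = 2-day post-drug iron minus 4-day baseline average, divided by theoretical output (2:1 ligand:iron); percent. Performance ratio = mean primate ICE/rodent ICE.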
# Sapajus apella [2] = assay: Iron-clearing efficiency in iron-overloaded Cebus apella assessed as feces iron excretion at 75 umol/kg, po measured daily once for 5 days by lame absorption spectroscopy relative to control; assay type: functional
# Sapajus apella [3] = assay: Iron-clearing efficiency in iron-overloaded Cebus apella assessed as urine iron excretion at 75 umol/kg, po measured daily once for 5 days by lame absorption spectroscopy relative to control; assay type: functional
# Sapajus apella [4] = assay: Iron-clearing efficiency in iron-overloaded Cebus apella at 150 umol/kg, po measured daily once for 2 days by flame absorption spectroscopy relative to control; assay type: functional
# Sapajus apella [5] = assay: Iron-clearing efficiency in iron-overloaded Cebus apella assessed as feces iron excretion at 150 umol/kg, po measured daily once for 5 days by lame absorption spectroscopy relative to control; assay type: functional
# Sapajus apella [6] = assay: Iron-clearing efficiency in iron-overloaded Cebus apella assessed as urine iron excretion at 150 umol/kg, po measured daily once for 5 days by lame absorption spectroscopy relative to control; assay type: functional
# Rattus norvegicus [7] = assay: Iron-clearing efficiency in non-iron-overloaded and bile duct-cannulated Sprague-Dawley rat assessed as time required to maximum bile iron excretion at 300 umol/kg, po; assay type: functional
# How it was run: (§2)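 Non-iron-overloaded male Sprague-Dawley rats (400–450 g), bile duct-cannulated, given a single oral dose of 300 μmol/kg, either by gavage as monosodium salt or in capsules. Bile was collected at 3 h intervals for up to 48 h and urine every 24 h. Iron was measured by flame absorption spectroscopy. ICE = 24-h iron excretion of treated rats minus controls, divided by theoretical output (2:1 ligand:iron); percent. Mean ± SEM; one-tailed t-test.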
# Rattus norvegicus [8] = assay: Iron-clearing efficiency in non-iron-overloaded and bile duct-cannulated Sprague-Dawley rat assessed as bile iron excretion at 300 umol/kg, po up to 12 hrs; assay type: functional, organism-based; how it was run: as §2
# [9] = Ratio of iron-clearing efficiency in iron-overloaded Cebus apella at 75 umol/kg, po to iron-clearing efficiency in non-iron-overloaded and bile duct-cannulated Sprague-Dawley rat at 300 umol/kg, po after 48 hrs; assay type: functional, organism-based; how it was run: as §1
# Rattus norvegicus [10] = assay: Iron-clearing efficiency in non-iron-overloaded and bile duct-cannulated Sprague-Dawley rat assessed as time required to maximum bile iron excretion at 300 umol/kg, po after 12 to 15 hrs; assay type: functional, organism-based; how it was run: as §2
# Rattus norvegicus [11] = assay: Iron-clearing efficiency in non-iron-overloaded and bile duct-cannulated Sprague-Dawley rat assessed as bile iron excretion at 300 umol/kg, po up to 48 hrs; assay type: functional, organism-based; how it was run: as §2
# Sapajus apella [12] = assay: Iron-clearing efficiency in iron-overloaded Cebus apella assessed as reduction of liver iron stores at 384 umol/kg, po qd for 28 days; assay type: functional, organism-based
# Rattus norvegicus [13] = assay: Iron-clearing efficiency in non-iron-overloaded and bile duct-cannulated Sprague-Dawley rat assessed as reduction of pancreatic iron content at 384 umol/kg, po qd for 10 days administered as monosodium salt; assay type: functional, organism-based
# How it was run: (§3)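 Male Sprague-Dawley rats (300–350 g) were fasted overnight and dosed orally once daily for 10 d. Dosing was 384 μmol/kg/d in gelatin capsules (n = 5) or by gavage as monosodium salt (n = 10), or 192 (n = 6) or 384 μmol/kg/d (n = 5) in capsules. Rats were fed ~3 h post-dose. Age-matched untreated controls (n = 12). Kidney, liver, heart and pancreas were taken on day 11, wet-ashed (120 °C, then H2O2), and iron was measured by flame absorption spectroscopy.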
# Rattus norvegicus [14] = assay: Iron-clearing efficiency in non-iron-overloaded and bile duct-cannulated Sprague-Dawley rat assessed as reduction of pancreatic iron content at 384 umol/kg, po qd for 10 days administered as gelatin capsules; assay type: functional, organism-based; how it was run: as §3
# Rattus norvegicus [15] = assay: Iron-clearing efficiency in non-iron-overloaded and bile duct-cannulated Sprague-Dawley rat assessed as reduction of liver iron stores at 384 umol/kg, po qd for 10 days
# Rattus norvegicus [16] = assay: Iron-clearing efficiency in non-iron-overloaded and bile duct-cannulated Sprague-Dawley rat assessed as complete bile iron excretion at 300 umol/kg, po; assay type: functional; how it was run: as §2
# Rattus norvegicus [17] = assay: Iron-clearing efficiency in non-iron-overloaded and bile duct-cannulated Sprague-Dawley rat at 300 umol/kg, po after 24 hrs relative to control; assay type: functional; how it was run: as §2
# Rattus norvegicus [18] = assay: Iron-clearing efficiency in non-iron-overloaded and bile duct-cannulated Sprague-Dawley rat assessed as bile iron excretion at 300 umol/kg, po after 24 hrs relative to control; assay type: functional; how it was run: as §2
# Rattus norvegicus [19] = assay: Iron-clearing efficiency in non-iron-overloaded and bile duct-cannulated Sprague-Dawley rat assessed as urine iron excretion at 300 umol/kg, po after 24 hrs relative to control; assay type: functional
# [20] = Ratio of iron-clearing efficiency in iron-overloaded Cebus apella at 75 umol/kg, po to iron-clearing efficiency in non-iron-overloaded and bile duct-cannulated Sprague-Dawley rat at 300 umol/kg, po; assay type: functional, organism-based; how it was run: as §1
# Rattus norvegicus [21] = assay: Iron-clearing efficiency in non-iron-overloaded and bile duct-cannulated Sprague-Dawley rat assessed as bile iron excretion at 300 umol/kg, po up to 24 hrs; assay type: functional, organism-based; how it was run: as §2
SMILES,Activity (Sapajus apella [1]) [%],Activity (Sapajus apella [2]) [%],Activity (Sapajus apella [3]) [%],Activity (Sapajus apella [4]) [%],Activity (Sapajus apella [5]) [%],Activity (Sapajus apella [6]) [%],Time (Rattus norvegicus [7]) [h],also measured
COCCOCCOc1ccc(C2=N[C@@](C)(C(=O)[O-])CS2)c(O)c1.[Na+],26.3,83,7,,,,,
COCCOCCOCCOc1ccc(C2=N[C@@](C)(C(=O)O)CS2)c(O)c1,,,,25.4,96,4,3,Activity (Rattus norvegicus [8]): Active
COCCOCCOc1ccc(C2=N[C@@](C)(C(=O)O)CS2)c(O)c1,,,,,,,,Ratio [9]: 1; Activity (Rattus norvegicus [10]): inactive; Activity (Rattus norvegicus [11]): Active; Activity (Sapajus apella [12]): Active; Activity (Rattus norvegicus [13]): Active; Activity (Rattus norvegicus [14]): inactive; Activity (Rattus norvegicus [15]): Active
C[C@]1(C(=O)[O-])CSC(c2ccc(O)cc2O)=N1.[Na+] [DEFERITRIN SODIUM],,,,16.8,88,12,3,Time (Rattus norvegicus [16]): 9 h
COCCOCCOCCOCCOc1ccc(C2=N[C@@](C)(C(=O)[O-])CS2)c(O)c1.[Na+],9.8,52,48,,,,6,Activity (Rattus norvegicus [17]): 12%; Activity (Rattus norvegicus [18]): 99%; Activity (Rattus norvegicus [19]): 1%; Ratio [20]: 0.8; Activity (Rattus norvegicus [21]): Active
